Measured values taken from ChEMBL document CHEMBL1255444, “In vitro antibacterial activities of JNJ-Q2, a new broad-spectrum fluoroquinolone” (Antimicrob Agents Chemother, 2010).
Converted amounts (≈) assume the structure as drawn. The source made the active and inactive calls. No cut-off for these calls is given here.

Key:
Streptococcus pneumoniae [1] = experiment: Antibacterial activity against Streptococcus pneumoniae isolate OC6608 assessed as log reduction in bacterial growth at 4 times MIC measured at 24 hrs by time-kill assay; type: functional
In short: (§1)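 Drug was diluted from 50× stocks made in water or acidified water. Samples were taken at 6 and 24 h and serially diluted onto TSA-5% sheep blood plates. Plates were incubated 20–24 h at 37°C in 5% CO2 before counting CFU. Log10 titer change is given relative to the starting inoculum.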

Providencia stuartii = experiment: Ratio of Moxifloxacin MIC90 to compound MIC90 for Providencia stuartii; type: functional
Streptococcus pneumoniae [2] = experiment: Antibacterial activity against erythromycin-resistant Streptococcus pneumoniae by broth microdilution method; type: functional, organism-based
In short: (§2)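 CLSI M07-A7 broth microdilution MIC. Medium was cation-adjusted Mueller-Hinton broth. For S. pneumoniae it was Mueller-Hinton supplemented with 5% lysed horse blood. CLSI quality-control strains were included as appropriate.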

Streptococcus pneumoniae [3] = experiment: Antibacterial activity against multidrug resistant Streptococcus pneumoniae by broth microdilution method; type: functional, organism-based
In short: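 CLSI M07-A7 broth microdilution MIC in cation-adjusted Mueller-Hinton medium. For S. pneumoniae the medium was supplemented with 5% lysed horse blood. CLSI quality-control strains were included as appropriate.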

Streptococcus pneumoniae [4] = experiment: Antibacterial activity against ciprofloxacin-resistant Streptococcus pneumoniae by broth microdilution method; type: functional; in short: as §2
Staphylococcus aureus [5] = experiment: Antibacterial activity against Staphylococcus aureus […] by broth microdilution method; type: functional; in short: as §2
Staphylococcus aureus [6] = experiment: Antibacterial activity against methicillin-susceptible Staphylococcus aureus by broth microdilution method; type: functional
Staphylococcus aureus [7] = experiment: Antibacterial activity against methicillin-resistant Staphylococcus aureus by broth microdilution method; type: functional; in short: as §2
Streptococcus agalactiae = experiment: Antibacterial activity against Streptococcus agalactiae by broth microdilution method; type: functional
In short: (§3)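 MICs by CLSI M07-A7 broth microdilution in cation-adjusted Mueller-Hinton medium. For S. pneumoniae the medium was supplemented with 5% lysed horse blood. CLSI quality control strains were run alongside as appropriate.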

Enterococcus faecalis = experiment: Antibacterial activity against Enterococcus faecalis ATCC 29212 by broth microdilution method; type: functional; in short: as §3
Haemophilus influenzae = experiment: Antibacterial activity against Haemophilus influenzae by broth microdilution method; type: functional; in short: as §3
Moraxella catarrhalis = experiment: Antibacterial activity against Moraxella catarrhalis by broth microdilution method; type: functional; in short: as §3
Klebsiella aerogenes = experiment: Antibacterial activity against Enterobacter aerogenes by broth microdilution method; type: functional; in short: as §3
Citrobacter freundii = experiment: Antibacterial activity against Citrobacter freundii by broth microdilution method; type: functional; in short: as §3
Pseudomonas aeruginosa = experiment: Antibacterial activity against Pseudomonas aeruginosa ATCC 27853 by broth microdilution method; type: functional; in short: as §3
Streptococcus pneumoniae [8] = experiment: Ratio of Gemifloxacin MIC90 to compound MIC90 for ciprofloxacin-resistant Streptococcus pneumoniae; type: functional
Streptococcus pneumoniae [9] = experiment: Antibacterial activity against Streptococcus pneumoniae isolate OC7189 by broth microdilution method; type: functional; in short: as §2
Streptococcus pneumoniae [10] = experiment: Antibacterial activity against Streptococcus pneumoniae isolate OC6608 assessed as log reduction in bacterial growth at 4 times MIC measured at 6 hrs by time-kill assay; type: functional; in short: as §1
Streptococcus pneumoniae [11] = experiment: Antibacterial activity against Streptococcus pneumoniae isolate OC5462 assessed as log reduction in bacterial growth at 2 times MIC measured at 6 hrs by time-kill assay; type: functional; in short: as §1
Streptococcus pneumoniae [12] = experiment: Antibacterial activity against Streptococcus pneumoniae isolate OC6790 assessed as log reduction in bacterial growth at 2 times MIC measured at 6 hrs by time-kill assay; type: functional; in short: as §1
Streptococcus pneumoniae [13] = experiment: Antibacterial activity against Streptococcus pneumoniae isolate OC6790 assessed as log reduction in bacterial growth at 2 times MIC measured at 24 hrs by time-kill assay; type: functional; in short: as §1
Streptococcus pneumoniae [14] = experiment: Antibacterial activity against Streptococcus pneumoniae isolate OC7368 assessed as log reduction in bacterial growth at 4 times MIC measured at 6 hrs by time-kill assay; type: functional; in short: as §1
Streptococcus pneumoniae [15] = experiment: Antibacterial activity against Streptococcus pneumoniae isolate OC7348 by broth microdilution method; type: functional; in short: as §2
Streptococcus pneumoniae [16] = experiment: Antibacterial activity against Streptococcus pneumoniae isolate OC6585 by broth microdilution method; type: functional; in short: as §2
Streptococcus pneumoniae [17] = experiment: Antibacterial activity against Streptococcus pneumoniae isolate OC6610 by broth microdilution method; type: functional; in short: as §2
Streptococcus pneumoniae [18] = experiment: Antibacterial activity against Streptococcus pneumoniae isolate OC6610 assessed as log reduction in bacterial growth at 4 times MIC measured at 24 hrs by time-kill assay; type: functional; in short: as §1
Staphylococcus aureus [19] = experiment: Antibacterial activity against methicillin-resistant Staphylococcus aureus isolate OC11223 by broth microdilution method; type: functional; in short: as §2
Staphylococcus aureus [20] = experiment: Antibacterial activity against methicillin-resistant Staphylococcus aureus isolate OC12501 by broth microdilution method; type: functional; in short: as §2
Staphylococcus aureus [21] = experiment: Antibacterial activity against methicillin-resistant Staphylococcus aureus isolate OC11696 assessed as log reduction in bacterial growth at 2 times MIC measured at 24 hrs by time-kill assay; type: functional
In short: (§4)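 Overnight MRSA cultures were diluted into fresh cation-adjusted Mueller-Hinton broth to about 5 × 10^6 CFU/ml. […] Samples were plated serially diluted on trypticase soy agar, and CFU were counted after 20-24 h at 37°C. Value is the log10 decrease at 24 h from the starting inoculum; detection limit 100 CFU.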

Staphylococcus aureus [22] = experiment: Antibacterial activity against methicillin-resistant Staphylococcus aureus isolate OC12501 assessed as log reduction in bacterial growth at 2 times MIC measured at 24 hrs by time-kill assay; type: functional; in short: as §4
Staphylococcus aureus [23] = experiment: Antibacterial activity against methicillin-resistant Staphylococcus aureus isolate OC4222 harboring gyrA S84L and parC S80F mutant gene assessed as log reduction in bacterial growth at 4 times MIC measured at 24 hrs by time-kill assay; type: functional; in short: as §4
Staphylococcus aureus [24] = experiment: Antibacterial activity against methicillin-resistant Staphylococcus aureus isolate OC17042 harboring gyrA S84L/G106D, parC S80F and parE D732N mutant gene assessed as log reduction in bacterial growth at 2 times MIC measured at 24 hrs by time-kill assay; type: functional; in short: as §4
Staphylococcus aureus [25] = experiment: Antibacterial activity against methicillin-resistant Staphylococcus aureus isolate OC17042 harboring gyrA S84L/G106D, parC S80F and parE D732N mutant gene assessed as log reduction in bacterial growth at 4 times MIC measured at 24 hrs by time-kill assay; type: functional; in short: as §4
Staphylococcus aureus [26] = experiment: Antibacterial activity against methicillin-resistant Staphylococcus aureus isolate OC11521 harboring gyrA S84L/S85P, parC E84G mutant gene assessed as log reduction in bacterial growth at 4 times MIC measured at 24 hrs by time-kill assay; type: functional; in short: as §4
Streptococcus pneumoniae [27] = experiment: Antibacterial activity against Streptococcus pneumoniae R6 by agar dilution method; type: functional
In short: (§5)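 MICs for the resistance-selection studies were determined by CLSI agar dilution on Mueller-Hinton medium. For S. pneumoniae the medium was supplemented with 5% lysed horse blood. For MRSA fluctuation-assay strains an arithmetic agar dilution scheme was used for a more precise MIC.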

Streptococcus pneumoniae [28] = experiment: Antibacterial activity against Streptococcus pneumoniae OC7452 harboring parC S79Y mutant gene by agar dilution method; type: functional; in short: as §5
Staphylococcus aureus [29] = experiment: Antibacterial activity against methicillin-resistant Staphylococcus aureus isolate OC15425 harboring gyrA S84L and parC S80F mutant gene by agar dilution method; type: functional; in short: as §5

COc1c(N2CCC/C(=C(\F)CN)C2)c(F)cc2c(=O)c(C(=O)O)cn(C3CC3)c12 [ACORAFLOXACIN]
deltalog10CFU/ml (Streptococcus pneumoniae [1]): 7.1
Ratio (Providencia stuartii): 16
Activity (Streptococcus pneumoniae [2]): Active
Activity (Streptococcus pneumoniae [3]): Active
MIC50 (Streptococcus pneumoniae [4]): 0.12 µg/mL (≈ 0.286 µM)
MIC90 (Streptococcus pneumoniae [4]): 0.25 µg/mL (≈ 0.596 µM)
MIC50 (Staphylococcus aureus [5]): 0.12 µg/mL (≈ 0.286 µM)
MIC90 (Staphylococcus aureus [5]): 0.25 µg/mL (≈ 0.596 µM)
MIC50 (Staphylococcus aureus [6]): 0.015 µg/mL (≈ 0.0358 µM)
MIC90 (Staphylococcus aureus [6]): 0.015 µg/mL (≈ 0.0358 µM)
MIC50 (Staphylococcus aureus [7]): 0.12 µg/mL (≈ 0.286 µM)
MIC90 (Staphylococcus aureus [7]): 0.25 µg/mL (≈ 0.596 µM)
MIC50 (Streptococcus agalactiae): 0.015 µg/mL (≈ 0.0358 µM)
MIC90 (Streptococcus agalactiae): 0.015 µg/mL (≈ 0.0358 µM)
MIC50 (Enterococcus faecalis): 0.06 µg/mL (≈ 0.143 µM)
MIC90 (Enterococcus faecalis): 0.5 µg/mL (≈ 1.19 µM)
MIC (Haemophilus influenzae): 0.008 µg/mL (≈ 0.0191 µM)
MIC50 (Haemophilus influenzae): 0.008 µg/mL (≈ 0.0191 µM)
MIC90 (Haemophilus influenzae): 0.015 µg/mL (≈ 0.0358 µM)
MIC (Moraxella catarrhalis): ≤ 0.015 µg/mL
MIC50 (Moraxella catarrhalis): ≤ 0.015 µg/mL
MIC90 (Moraxella catarrhalis): ≤ 0.015 µg/mL
MIC50 (Klebsiella aerogenes): 0.12 µg/mL (≈ 0.286 µM)
MIC90 (Klebsiella aerogenes): 0.25 µg/mL (≈ 0.596 µM)
MIC50 (Citrobacter freundii): 2 µg/mL (≈ 4.77 µM)
MIC90 (Citrobacter freundii): 8 µg/mL (≈ 19.1 µM)
MIC50 (Pseudomonas aeruginosa): 1 µg/mL (≈ 2.38 µM)
MIC90 (Pseudomonas aeruginosa): 2 µg/mL (≈ 4.77 µM)
Ratio (Streptococcus pneumoniae [8]): 9
MIC (Streptococcus pneumoniae [9]): 0.015 µg/mL (≈ 0.0358 µM)
deltalog10CFU/ml (Streptococcus pneumoniae [10]): 4.7
deltalog10CFU/ml (Streptococcus pneumoniae [11]): 3.2
deltalog10CFU/ml (Streptococcus pneumoniae [12]): 3.6
deltalog10CFU/ml (Streptococcus pneumoniae [13]): 7.2
deltalog10CFU/ml (Streptococcus pneumoniae [14]): 3.7
MIC (Streptococcus pneumoniae [15]): 0.12 µg/mL (≈ 0.286 µM)
MIC (Streptococcus pneumoniae [16]): 0.25 µg/mL (≈ 0.596 µM)
MIC (Streptococcus pneumoniae [17]): 0.5 µg/mL (≈ 1.19 µM)
deltalog10CFU/ml (Streptococcus pneumoniae [18]): 6.9
MIC (Staphylococcus aureus [19]): 0.008 µg/mL (≈ 0.0191 µM)
MIC (Staphylococcus aureus [20]): 0.06 µg/mL (≈ 0.143 µM)
deltalog10CFU/ml (Staphylococcus aureus [21]): 6.5
deltalog10CFU/ml (Staphylococcus aureus [22]): 6.2
deltalog10CFU/ml (Staphylococcus aureus [23]): 4.2
deltalog10CFU/ml (Staphylococcus aureus [24]): 3.8
deltalog10CFU/ml (Staphylococcus aureus [25]): 3.5
deltalog10CFU/ml (Staphylococcus aureus [26]): 2.3
MIC (Streptococcus pneumoniae [27]): 0.015 µg/mL (≈ 0.0358 µM)
MIC (Streptococcus pneumoniae [28]): 0.015 µg/mL (≈ 0.0358 µM)
MIC (Staphylococcus aureus [29]): 0.12 µg/mL (≈ 0.286 µM)
